Results on seven compounds are retold here after ChEMBL document CHEMBL2069261, “Click-based synthesis of triazolobithiazole ΔF508-CFTR correctors for cystic fibrosis” (Bioorg Med Chem, 2012).

Calls of active or inactive are those of the source. The calls are words filed in the database; no cut-off is given here.

Series [1] concerns the target Cystic fibrosis transmembrane conductance regulator (Homo sapiens, UniProt P13569, F508DEL). Nature of the series: (§1) Corrector activity at human CFTR deltaF508 mutant expressed in FRT cells stimulated forskolin and potentiator genistein with assessed as iodide influx incubated for 24 hrs. It counts as cell-based. The gist of the method:
(§2)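 Epithelial cells co-expressing ΔF508-CFTR and a fluorescent halide sensor were treated with compound for 24 h across a dose range. They were then stimulated with forskolin (cAMP agonist) plus genistein (potentiator), and I⁻ influx was read from the sensor. Vmax and EC50 were taken from the dose-response curves. n=4, with S.E. reported.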

A short description of series [2]: Lipophilicity, log P of the compound. To be noted: octanol/water. It counts as physicochemical. The method in brief: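 LogP was estimated from HPLC retention times. The capacity factor was calculated and correlated to logP values.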
In series [3] the test system is Cystic fibrosis transmembrane conductance regulator (Homo sapiens), P13569 [F508del]. The description is as §1. The format is cell-based. The gist of the method: as §2
Chain of Cystic fibrosis transmembrane conductance regulator (Homo sapiens), P13569 [F508del] (P13569 as listed by the source): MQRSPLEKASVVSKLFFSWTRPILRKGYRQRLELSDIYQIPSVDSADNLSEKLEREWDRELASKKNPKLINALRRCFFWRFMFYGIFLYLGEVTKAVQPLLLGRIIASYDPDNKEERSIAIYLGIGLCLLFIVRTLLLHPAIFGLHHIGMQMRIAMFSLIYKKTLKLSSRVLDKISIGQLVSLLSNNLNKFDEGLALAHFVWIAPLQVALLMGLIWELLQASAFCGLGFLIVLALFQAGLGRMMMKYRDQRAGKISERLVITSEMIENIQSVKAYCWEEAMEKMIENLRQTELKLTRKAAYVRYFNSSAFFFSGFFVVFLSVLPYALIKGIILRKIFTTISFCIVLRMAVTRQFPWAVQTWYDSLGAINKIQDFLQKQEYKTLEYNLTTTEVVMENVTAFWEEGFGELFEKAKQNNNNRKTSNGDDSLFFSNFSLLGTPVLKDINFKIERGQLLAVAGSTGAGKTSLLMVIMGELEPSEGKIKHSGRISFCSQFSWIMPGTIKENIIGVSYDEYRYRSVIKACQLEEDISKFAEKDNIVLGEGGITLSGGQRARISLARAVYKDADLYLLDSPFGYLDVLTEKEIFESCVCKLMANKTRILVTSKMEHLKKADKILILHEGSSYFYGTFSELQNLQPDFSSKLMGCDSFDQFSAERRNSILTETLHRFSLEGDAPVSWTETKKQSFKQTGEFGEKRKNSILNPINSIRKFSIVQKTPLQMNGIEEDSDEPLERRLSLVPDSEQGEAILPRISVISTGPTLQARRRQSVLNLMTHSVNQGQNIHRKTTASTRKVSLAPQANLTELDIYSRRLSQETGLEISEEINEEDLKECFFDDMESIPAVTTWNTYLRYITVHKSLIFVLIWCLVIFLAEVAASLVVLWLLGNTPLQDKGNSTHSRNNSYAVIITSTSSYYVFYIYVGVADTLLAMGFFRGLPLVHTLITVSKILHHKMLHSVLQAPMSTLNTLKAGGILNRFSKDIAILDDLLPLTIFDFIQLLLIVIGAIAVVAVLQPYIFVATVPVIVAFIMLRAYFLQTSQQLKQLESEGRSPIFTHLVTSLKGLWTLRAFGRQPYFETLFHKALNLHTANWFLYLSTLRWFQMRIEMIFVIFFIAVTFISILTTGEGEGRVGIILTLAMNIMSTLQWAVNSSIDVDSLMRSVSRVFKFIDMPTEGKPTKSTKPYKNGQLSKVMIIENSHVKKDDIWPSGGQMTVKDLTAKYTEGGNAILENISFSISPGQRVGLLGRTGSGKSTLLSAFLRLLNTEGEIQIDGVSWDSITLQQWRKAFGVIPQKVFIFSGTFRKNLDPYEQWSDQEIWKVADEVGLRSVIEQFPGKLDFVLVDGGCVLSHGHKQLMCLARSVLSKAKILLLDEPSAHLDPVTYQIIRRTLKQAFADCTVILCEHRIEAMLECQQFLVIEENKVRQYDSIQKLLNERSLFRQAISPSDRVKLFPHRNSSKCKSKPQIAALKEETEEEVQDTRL

Chain of Cystic fibrosis transmembrane conductance regulator (P13569 as listed by the source): as above

As for `COc1ccc(Cl)cc1Nc1nc(-c2sc(NC(=O)C(C)(C)C)nc2C)c(-n2cc(CO)nn2)s1`, the EC50 (usually the concentration needed to bring the measured effect to its halfway point) in series [1] was found to be 1600 nM. Also, the lipophilicity (logP) (commonly a log measure of how a compound divides between an organic and an aqueous phase) in series [2] (read-out: logP) stood at 4.8.
On to `COc1ccc(Cl)cc1Nc1nc(-c2sc(NC(=O)C(C)(C)C)nc2C)c(-n2cc(-c3ccccc3)nn2)s1`, for which the EC50 in series [1] stood at 140 nM.
Still for that read-out and setting: as for `CNc1nc(-c2sc(NC(=O)C(C)(C)C)nc2C)c(-n2cc(-c3ccccc3)nn2)s1`, the figure is 4900 nM.
Take `COC(=O)c1cn(-c2sc(Nc3cc(Cl)ccc3OC)nc2-c2sc(NC(=O)C(C)(C)C)nc2C)nn1`: in series [1], the EC50 was found to be 4600 nM. Further, in series [2] (read-out: logP), the log partition coefficient (logP) stood at 4.8.
Regarding `Cc1nc(NC(=O)C(C)(C)C)sc1-c1nc(N)sc1-n1cc(-c2ccccc2)nn1`, in series [1], the 50% effective concentration (EC50) stood at 1500 nM.
As for `COc1ccc(Cl)cc1Nc1nc(-c2sc(NC(=O)C(C)(C)C)nc2C)c(-n2cc(C(=O)O)nn2)s1`, the logP in series [2] (read-out: logP) came out at 4.8.
For the compound `COc1ccc(Cl)cc1Nc1nc(-c2sc(NC(=O)c3ccccc3)nc2C)cs1`, in series [3], the result was Active. In series [2], this compound had a logP of 5.96.
